From PubChem
ALR inh – human ALR oxidase inhibition via reduced H2O2 | inhibition, % (test concentration not listed) | P55789 | purified ALR, DTT oxidation, H2O2 HRP-luminol luminescence | 290,000 tested, 3.8% active | AID 485317;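 active = mean replicate inhibition above about 79%, with every replicate also reaching it, limit read from the data; inconclusive = only one of the two criteria met; inactive = mean below limit and not every replicate reaching it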
Target sequence (P55789 whole entry, looked up): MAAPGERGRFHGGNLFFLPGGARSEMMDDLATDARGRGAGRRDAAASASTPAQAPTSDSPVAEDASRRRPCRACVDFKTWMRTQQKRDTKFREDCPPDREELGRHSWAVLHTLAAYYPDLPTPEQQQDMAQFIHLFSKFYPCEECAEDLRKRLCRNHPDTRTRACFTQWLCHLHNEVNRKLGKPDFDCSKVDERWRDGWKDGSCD
CAL PDZ FP-1 – CAL PDZ (human) peptide binding inhibition. Q9HD26. purified CAL PDZ, TMR-peptide fluorescence polarization, 1 h. inhibition, % at 24.9 µM. 300,000 tested, 0.92% active;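 active = mean inhibition of at least 30% with at least half of replicates also reaching 30%; inconclusive = no clear call, values can overlap the other calls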
CAL PDZ FP-2 – human CAL PDZ-peptide interaction inhibition; inhibition, % at 20 µM; AID 504414; 330,000 tested, 0.02% active; Q9HD26; purified CAL PDZ, TMR-peptide fluorescence polarization, 1 h;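 active = highest replicate inhibition of at least 40%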
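Test system: tagged CAL PDZ domain / Buffer or medium: sodium phosphate/NaCl buffer pH 7.4 with TCEP, IgG, Thesit / Reagent: TMR-labelled reporter peptide T*-PRC34 bound in PDZ groove / Compound dosing: single point, 20 µM / Schedule: 1 h incubation at room temperature before polarization reading / Technique: fluorescence polarization (mP) / Benchmarks: unlabelled peptide, DMSO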
Dyrk1A ADPGlo – blocks rat Dyrk1A kinase activity | inhibition, % at 12.5 µM | Q63470 | 310,000 tested, 0.43% active | ADP-Glo luminescence, NFATc1 peptide; in the data active = inhibition above about 50%
Rtt109 HAT inh – C. albicans Rtt109 histone acetyltransferase inhibition. Q5AAJ8. purified Rtt109/Vps75, ThioGlo CoA-SH fluorescence, 4 h. inhibition, % at 34.9 µM. 330,000 tested, 0.16% active;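 active = inhibition of at least 50% in every replicate; inconclusive = best replicate reaches 50% inhibition but some replicates fall short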
Each line names hits and unclear results; the compound was inactive in the other large screens. Sampled rows, rich in hits. Any-hit rate of the full collection: about 4.3%.

Oc1cc(O)c2c(c1)O[C@H](c1ccc(O)c(O)c1)[C@H](O)C2	ALR inh 98.7 (no result: Dyrk1A ADPGlo)
CCn1nc(C(=O)NNC(=O)c2ccccc2)c2ccccc2c1=O	none (no result: ALR inh, CAL PDZ FP-1)
Oc1ccc(/C=C/c2cnccn2)cc1	ALR inh 83
COC(=O)c1c(NC(=O)COC(=O)CNC(=O)c2ccco2)sc(C)c1C	CAL PDZ FP-1 58
C/C(=N\Nc1nc2ccccc2[nH]1)c1ccc(N2CCOCC2)cc1	none (no result: Dyrk1A ADPGlo)
CCCC(=O)NC(=S)Nc1cccc2c(O)cccc12	ALR inh 91
O=Cc1cccc(OC(=O)/C=C/c2ccco2)c1	ALR inh 98
CSc1ccc(N=Nc2c(C)[nH]n(C)c2=O)cc1	none (no result: Dyrk1A ADPGlo)
Cc1ccc(NC(=O)CCn2c(=O)oc3ccccc32)c(C)c1	CAL PDZ FP-1 48.5
O=C(NCc1ccccn1)NC12CC3CC(CC(C3)C1)C2	CAL PDZ FP-1 76 (no result: ALR inh)
COc1ccc(C(=O)N[C@H](C(=O)NCc2cccs2)C(C)C)cc1	none
CC(C)NC(=O)c1cc2nc(-c3ccco3)cc(C(F)(F)F)n2n1	none
CCOC(=O)c1ccc(NC2c3ccccc3C(=O)N2c2cccnc2)cc1 (stereo not drawn)	none (no result: CAL PDZ FP-1)
CCCNC(=O)CSCc1nc(-c2ccc(SC)cc2)oc1C	ALR inh 99 (no result: Rtt109 HAT inh)
CC(=O)Oc1ccc(NC(=O)Cc2ccccc2)cc1	none (no result: CAL PDZ FP-1)
COc1cccc(CNc2ccc(N3CCC(C)CC3)cc2)c1OC	ALR inh 98
CC1CCc2c(nc3ncnn3c2N2CCN(c3ccccc3F)CC2)C1 (stereo not drawn)	none
COC(=O)C(C)Sc1ncnc2c1nnn2-c1ccc(F)cc1 (stereo not drawn)	ALR inh 98
COc1cc(NC(=O)c2cccs2)ccc1NC(=O)Cc1ccccc1	CAL PDZ FP-1 42
CCN(CC(=O)Nc1c(F)cccc1F)C(=O)Cc1c[nH]c2ccccc12	none (no result: Dyrk1A ADPGlo)
CCN(CC)C(=O)Cn1c(=O)n(CCCC(=O)NCc2ccccc2)c(=O)c2sccc21	none
Cc1noc(C)c1CCC(=O)N1CCCC(N2CCN(c3ccc(F)cc3)CC2)C1 (stereo not drawn)	none
CCN1CCSc2ccc(C(=O)NCc3cccc(Br)c3)cc21	none (no result: CAL PDZ FP-1)
CCn1cnc2cc(NCc3nc4ccccc4n3C)ccc21	none
CN(C)c1ccc(/C=N/OC(=O)Nc2ccccc2Cl)cc1	none (no result: Dyrk1A ADPGlo)
O=C(NCCCN1CCOCC1)c1ccc2c(c1)N(Cc1ccccc1)CCS2	ALR inh 99, CAL PDZ FP-1 58
CCc1c(C)nc(SCC(=O)Nc2nc(-c3ccc(OC)cc3)cs2)[nH]c1=O	ALR inh 98.9 (no result: Dyrk1A ADPGlo)
N#CCC(=O)Nc1ccc(C(=O)OCC(=O)Nc2ccc3ccccc3c2)cc1	ALR inh 92 (no result: Dyrk1A ADPGlo)
CC(=O)Nc1c(O)nc(SCC(=O)Nc2cccc(C)c2)[nH]c1=O	ALR inh 98.1
CC(Sc1nncn1C)C(=O)Nc1ccc(N2CCCCC2)cc1 (stereo not drawn)	ALR inh 92 (no result: Dyrk1A ADPGlo)
COc1ccc(OC)c(NC(=O)c2ccc(OC3CSC3)cc2)c1	CAL PDZ FP-1 55.2
N#Cc1ccc(OCC(=O)Nc2ccc(S(=O)(=O)N3CCOCC3)cc2)cc1	none (no result: ALR inh, Dyrk1A ADPGlo)
CC(C)CCNC(=O)C1CCN(S(=O)(=O)c2ccc3c(c2)CC(C)N3C(=O)C2CCC2)CC1 (stereo not drawn)	Rtt109 HAT inh 94
CC(=O)Nc1c(O)nc(SCC(=O)Nc2nnc(CC(C)C)s2)[nH]c1=O	ALR inh 85.4 (no result: CAL PDZ FP-2)
O=C(Nc1cccc(F)c1)N1CCN(C/C=C/c2ccccc2)CC1	CAL PDZ FP-1 38.9
CSC(C(=O)c1cc2ccccc2o1)c1ccccc1 (stereo not drawn)	none
O=c1c2ccccc2c(/C=N/NS(=O)(=O)c2ccccc2)c(O)n1-c1ccccn1	ALR inh 98.1
Cc1ccc2c(c1)-c1[nH]c(=S)ncc1CS2	none (no result: CAL PDZ FP-1)
CCOC(=O)C1CCCN(S(=O)(=O)c2ccc(Cl)nc2)C1 (stereo not drawn)	CAL PDZ FP-1 46.5
COC(=O)/C(C#N)=C\c1c(OC)[nH]c2ccccc12	none (no result: CAL PDZ FP-1)
COC(=O)c1ccccc1NC(=O)C(C)Oc1ccccc1 (stereo not drawn)	none
CN(C(=O)COc1ccc([N+](=O)[O-])cc1)C1CCS(=O)(=O)C1 (stereo not drawn)	none
O=C(Nc1ccc(-c2csc(-c3ccccc3)n2)cc1)c1ccccc1Cl	none
COc1ccccc1CNC(=O)C(NS(=O)(=O)c1ccc2c(c1)OCCO2)C(C)C (stereo not drawn)	none
